Experimental data: ChEMBL document CHEMBL1833887, “Synthesis and evaluation of 7-substituted 4-aminoquinoline analogues for antimalarial activity” (J Med Chem, 2011)
≈ marks a conversion by molar mass, not a printed value.

How the values were obtained:
Plasmodium falciparum [1] = assay: Ratio of EC50 for chloroquine-resistant Plasmodium falciparum K1 infected in human erythrocytes to EC50 for chloroquine-sensitive Plasmodium falciparum 3D7 infected in human erythrocytes; type: functional
HepG2 = assay: Cytotoxicity against human HepG2 cells assessed as intracellular ATP level after 72 hrs by Celltiter-Glo luminescent assay; type: cell-based; details: HepG2, 72 h
Plasmodium falciparum [2] = assay: Antimalarial activity against chloroquine-sensitive Plasmodium falciparum 3D7 infected in human erythrocytes assessed as reduction in parasitemia after 72 hrs by spectrophotometry; type: functional, organism-based; details: 3D7, 72 h
[3] = Dissociation constant, pKa of the compound; type: physicochemical
[4] = Ratio of EC50 for human HepG2 cells to EC50 for Plasmodium falciparum K1 infected in human erythrocytes
Plasmodium falciparum [5] = assay: Antimalarial activity against chloroquine-resistant Plasmodium falciparum K1 infected in human erythrocytes assessed as reduction in parasitemia after 72 hrs by spectrophotometry; type: functional, organism-based; details: K1, 72 h
[6] = Permeability of the compound at pH 7.4 after 30 mins by PAMPA; type: ADME; details: read-out: permeability
Outline: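 PAMPA at pH 7.4. A 10 mM DMSO stock is diluted into system solution buffer; its UV spectrum serves as reference. Membrane painted with GIT lipid, acceptor chamber holds acceptor solution buffer. Sandwich stirred for 30 min, aqueous boundary layer set to 40. Donor and acceptor UV spectra read at 250–500 nm. Permeability coefficient from the AUCs of reference, donor and acceptor. Single experiment in triplicate.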

[7] = Ratio of EC50 for human HepG2 cells to EC50 for Plasmodium falciparum 3D7 infected in human erythrocytes
[8] = Solubility of the compound at pH 7.4 after 18 hrs by UV spectroscopic analysis; type: physicochemical; details: buffer
Outline: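 Kinetic solubility. A 10 mM stock is diluted 1:100 into PBS pH 7.4 and incubated 18 h at room temperature, then filtered; the filtrate is mixed 1:1 with 1-propanol. UV spectrum (250–500 nm) compared by AUC with a 1-propanol/PBS reference. Single experiment in triplicate.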

Row | SMILES | Ratio EC50 (Plasmodium falciparum [1]) | EC50 (HepG2) [nM] | EC50 (Plasmodium falciparum [2]) [nM] | pKa [3] | Ratio EC50 [4] | EC50 (Plasmodium falciparum [5]) [nM] | Papp at 0.5 h [6] [×10⁻⁶ cm/s] | Ratio EC50 [7] | solubility at 18 h [8] [µM]
1 | c1ccc(Oc2ccc3c(NCCCNCc4ccc5c(c4)OCO5)ccnc3c2)cc1 | 4.3 | 2700 | 18 | 9.28 | 34 | 78 | 317 | 149 | 14.5 (≈ 6.2 µg/mL)
2 | COc1ccccc1Oc1ccc2c(NCCCNCc3ccco3)ccnc2c1 | 66.9 | 6500 | 1 | 9.28 | 75 | 87 | 317 | 5014 | 14.5 (≈ 5.85 µg/mL)
3 | Fc1ccc(Oc2ccc3c(NCCCNCc4ccco4)ccnc3c2)cc1 | 3.6 | 16000 | 26 | 9.28 | 167 | 96 | 317 | 611 | 14.5 (≈ 5.68 µg/mL)
4 | COc1ccc(F)cc1CNCCCNc1ccnc2cc(Oc3ccc(Cl)cc3)ccc12 | 3.5 | 4500 | 31 | 9.28 | 41 | 109 | 317 | 143 | 14.5 (≈ 6.76 µg/mL)
5 | COc1ccc(F)cc1CNCCCNc1ccnc2cc(Oc3ccc(F)cc3)ccc12 | 0.5 | 6600 | 297 | 9.28 | 49 | 135 | 317 | 22 | 14.5 (≈ 6.52 µg/mL)
6 | COc1ccc(F)cc1CNCCCNc1ccnc2cc(Oc3ccccc3)ccc12 | 0.9 | 1500 | 162 | 9.28 | 11 | 138 | 317 | 9 | 14.5 (≈ 6.26 µg/mL)
7 | COc1cccc(Oc2ccc3c(NCCCNCc4ccco4)ccnc3c2)c1 | 17.4 | 15500 | 9 | 9.28 | 102 | 153 | 317 | 1763 | 14.5 (≈ 5.85 µg/mL)
8 | CN(C)c1cccc(Oc2ccc3c(NCCCNCc4ccco4)ccnc3c2)c1 | 5.7 | 16000 | 27 | 9.28 | 103 | 155 | 317 | 588 | 14.5 (≈ 6.04 µg/mL)
9 | COc1cccc(CNCCCNc2ccnc3cc(Oc4ccc(C(C)(C)C)cc4)ccc23)c1O | 4.6 | 1500 | 54 | 9.28 | 6 | 249 | 317 | 28 | 14.5 (≈ 7.04 µg/mL)
10 | COc1cccc(Oc2ccc3c(NCCCNCc4cc(F)ccc4OC)ccnc3c2)c1 | 0.1 | 7100 | 2360 | 9.28 | 24 | 296 | 317 | 3 | 14.5 (≈ 6.69 µg/mL)
11 | Clc1ccc(Oc2ccc3c(NCCCNCc4ccc5c(c4)OCO5)ccnc3c2)cc1 | 8.4 | 7200 | 38 | 9.28 | 22 | 320 | 317 | 189 | 14.5 (≈ 6.7 µg/mL)
